Source: PMC3778312 (British Journal of Cancer, 2013)
“Also recorded” adds a separate entry of the source.

What was measured:
[1] = Phase 1 safety monitoring of PX-866 with docetaxel; type: in vivo, human
How it was run: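 Open-label dose escalation in cohorts of 6–9 patients at 4, 6 or 8 mg oral daily test compound plus docetaxel 75 mg m−2 IV every 21 days, with dexamethasone premedication. All patients receiving ≥1 dose had vital signs, labs and exams; AEs were graded by NCI CTCAE v4.02. DLTs included related grade ≥3 events, febrile grade 3/4 neutropenia, platelets <25 000 per μl and ANC <500 per μl for >7 days.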

incurable solid tumours = assay: Phase 1 antitumour activity of PX-866 with docetaxel; type: in vivo, human
How it was run: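 Test compound given orally at 4, 6 or 8 mg daily (fasting) with docetaxel 75 mg m−2 IV every 21 days. In cycle 1, docetaxel was given on day 1 and the test compound started on day 8. Response was assessed about every 6 weeks by RECIST 1.1, with PSA per PCWG allowed in mCRPC. PFS ran from consent to progression or death. Archival tumour was genotyped for PIK3CA/KRAS by shifted termination assay.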

PI3Kα = details: read-out: IC50 against PI3Kα; ref Wipf et al, 2004; cited from earlier work
PI-3Kβ = details: read-out: IC50 against PI-3Kβ; ref Wipf et al, 2004; cited from earlier work
A-549 NSCLC xenografts = details: single agent; ref Ihle et al, 2005; Koul et al, 2010; cited from earlier work
[2] = test system: OvCar-3 ovarian cancer xenografts; details: single agent; ref Ihle et al, 2005; Koul et al, 2010; cited from earlier work
[3] = test system: HT29 colon cancer xenografts; details: single agent; ref Ihle et al, 2005; Koul et al, 2010; cited from earlier work
U87 glioma xenografts = details: single agent; ref Ihle et al, 2005; Koul et al, 2010; cited from earlier work
[4] = test system: Patient-derived SCCHN xenografts; details: PX-866 and docetaxel compared with either agent alone; ref Bowles et al, 2011; cited from earlier work
advanced solid tumors = details: ref Hong et al, 2012, cited from earlier work
[5] = PX-866 with docetaxel, 43 patients
[6] = Total, all PX-866 doses + docetaxel, N=43

## C=CCN(/C=C1/C(=O)O[C@H](COC)[C@@]2(C)C1=C(O)C(=O)C1=C2[C@H](OC(C)=O)C[C@]2(C)C(=O)CC[C@@H]12)CC=C [PX-866]
[1]; 4 out of 43, all in the 8 mg cohort, vomiting and/or diarrhoea
  patients requiring PX-866 dose reductions: 9%
[1]; PX-866 4 mg + docetaxel, N=10
  Treatment-emergent AE: Alopecia: 2 (20) N (%)
  Treatment-emergent AE: Anaemia: 2 (20) N (%)
  Treatment-emergent AE: Arthralgia: 0 (0) N (%)
  Treatment-emergent AE: Asthenia: 1 (10) N (%)
  Treatment-emergent AE: Bone pain: 0 (0) N (%)
  Treatment-emergent AE: Cough: 2 (20) N (%)
  Treatment-emergent AE: Decreased appetite: 1 (10) N (%)
  Treatment-emergent AE: Dehydration: 3 (30) N (%)
  Treatment-emergent AE: Diarrhoea: 7 (70) N (%)
  Treatment-emergent AE: Dizziness: 1 (10) N (%)
  Treatment-emergent AE: Dysgeusia: 2 (20) N (%)
  Treatment-emergent AE: Epistaxis: 1 (10) N (%)
  Treatment-emergent AE: Fatigue: 6 (60) N (%)
  Treatment-emergent AE: Hypokalemia: 2 (20) N (%)
  Treatment-emergent AE: Nausea: 5 (50) N (%)
  Treatment-emergent AE: Neutropenia: 6 (60) N (%)
  Treatment-emergent AE: Oedema peripheral: 4 (40) N (%)
  Treatment-emergent AE: Oropharyngeal pain: 1 (10) N (%)
  Treatment-emergent AE: Pyrexia: 1 (10) N (%)
  Treatment-emergent AE: Stomatitis: 1 (10) N (%)
  Treatment-emergent AE: Vomiting: 3 (30) N (%)
  Treatment-emergent AEs, frequency by severity: Grade 1: 32 (56) N (%)
  Treatment-emergent AEs, frequency by severity: Grade 2: 10 (18) N (%)
  Treatment-emergent AEs, frequency by severity: Grade 3: 8 (14) N (%)
  Treatment-emergent AEs, frequency by severity: Grade 4: 7 (12) N (%)
  Treatment-emergent AEs, frequency by severity: Grade 5: 0 (0) N (%)
[1]; PX-866 6 mg + docetaxel, N=10
  Treatment-emergent AE: Alopecia: 6 (60) N (%)
  Treatment-emergent AE: Anaemia: 2 (20) N (%)
  Treatment-emergent AE: Arthralgia: 2 (20) N (%)
  Treatment-emergent AE: Asthenia: 4 (40) N (%)
  Treatment-emergent AE: Bone pain: 4 (40) N (%)
  Treatment-emergent AE: Constipation: 3 (30) N (%)
  Treatment-emergent AE: Cough: 5 (50) N (%)
  Treatment-emergent AE: Decreased appetite: 4 (40) N (%)
  Treatment-emergent AE: Dehydration: 1 (10) N (%)
  Treatment-emergent AE: Diarrhoea: 8 (80) N (%)
  Treatment-emergent AE: Dizziness: 2 (20) N (%)
  Treatment-emergent AE: Dysgeusia: 3 (30) N (%)
  Treatment-emergent AE: Epistaxis: 2 (20) N (%)
  Treatment-emergent AE: Fatigue: 7 (70) N (%)
  Treatment-emergent AE: Hypokalemia: 1 (10) N (%)
  Treatment-emergent AE: Nausea: 4 (40) N (%)
  Treatment-emergent AE: Neutropenia: 5 (50) N (%)
  Treatment-emergent AE: Oedema peripheral: 6 (60) N (%)
  Treatment-emergent AE: Oropharyngeal pain: 1 (10) N (%)
  Treatment-emergent AE: Pyrexia: 4 (40) N (%)
  Treatment-emergent AE: Stomatitis: 4 (40) N (%)
  Treatment-emergent AE: Vomiting: 5 (50) N (%)
  Treatment-emergent AEs, frequency by severity: Grade 1: 36 (49) N (%)
  Treatment-emergent AEs, frequency by severity: Grade 2: 30 (41) N (%)
  Treatment-emergent AEs, frequency by severity: Grade 3: 5 (7) N (%)
  Treatment-emergent AEs, frequency by severity: Grade 4: 3 (4) N (%)
  Treatment-emergent AEs, frequency by severity: Grade 5: 0 (0) N (%)
[1]; PX-866 8 mg + docetaxel, N=23
  Treatment-emergent AE: Alopecia: 4 (17) N (%)
  Treatment-emergent AE: Anaemia: 9 (39) N (%)
  Treatment-emergent AE: Arthralgia: 5 (22) N (%)
  Treatment-emergent AE: Asthenia: 6 (26) N (%)
  Treatment-emergent AE: Bone pain: 5 (22) N (%)
  Treatment-emergent AE: Constipation: 8 (35) N (%)
  Treatment-emergent AE: Cough: 3 (13) N (%)
  Treatment-emergent AE: Decreased appetite: 10 (44) N (%)
  Treatment-emergent AE: Dehydration: 11 (48) N (%)
  Treatment-emergent AE: Diarrhoea: 18 (78) N (%)
  Treatment-emergent AE: Dizziness: 4 (17) N (%)
  Treatment-emergent AE: Dysgeusia: 3 (13) N (%)
  Treatment-emergent AE: Epistaxis: 4 (17) N (%)
  Treatment-emergent AE: Fatigue: 13 (57) N (%)
  Treatment-emergent AE: Hypokalemia: 6 (26) N (%)
  Treatment-emergent AE: Nausea: 16 (70) N (%)
  Treatment-emergent AE: Neutropenia: 6 (26) N (%)
  Treatment-emergent AE: Oedema peripheral: 7 (30) N (%)
  Treatment-emergent AE: Oropharyngeal pain: 5 (22) N (%)
  Treatment-emergent AE: Pyrexia: 6 (26) N (%)
  Treatment-emergent AE: Stomatitis: 4 (17) N (%)
  Treatment-emergent AE: Vomiting: 14 (61) N (%)
  Treatment-emergent AEs, frequency by severity: Grade 1: 84 (50) N (%)
  Treatment-emergent AEs, frequency by severity: Grade 2: 62 (37) N (%)
  Treatment-emergent AEs, frequency by severity: Grade 3: 15 (9) N (%)
  Treatment-emergent AEs, frequency by severity: Grade 4: 8 (5) N (%)
  Treatment-emergent AEs, frequency by severity: Grade 5: 0 (0) N (%)
[1]; PX-866 4, 6, 8 mg daily with docetaxel 75 mg m^−2
  dose-limiting toxicities: No dose-limiting toxicities; also recorded: No DLTs
[1]; PX-866 and docetaxel
  tolerability: well tolerated
[1]; [5]
  gastrointestinal disorders, PX-866-related: 83.7%
  study drug-related diarrhoea, patients: 76.7%
[1]; PX-866 with docetaxel, N=43
  Grade 3/4 AE related to PX-866: diarrhoea: 3 N
  Grade 3/4 AE related to PX-866: nausea: 2 N
  SAEs considered related to study treatment: 17
  patients who experienced serious AEs: Twenty
  treatment-emergent AE neutropenia: 40%
  treatment-emergent AE peripheral oedema: 40%
  treatment-emergent AE vomiting: 51%
[1]; [6]
  Treatment-emergent AE: Alopecia: 12 (28) N (%)
  Treatment-emergent AE: Anaemia: 13 (30) N (%)
  Treatment-emergent AE: Arthralgia: 7 (16) N (%)
  Treatment-emergent AE: Asthenia: 11 (26) N (%)
  Treatment-emergent AE: Bone pain: 9 (21) N (%)
  Treatment-emergent AE: Constipation: 13 (30) N (%)
  Treatment-emergent AE: Cough: 10 (23) N (%)
  Treatment-emergent AE: Decreased appetite: 15 (35) N (%)
  Treatment-emergent AE: Dehydration: 15 (35) N (%)
  Treatment-emergent AE: Diarrhoea: 33 (77) N (%)
  Treatment-emergent AE: Dizziness: 7 (16) N (%)
  Treatment-emergent AE: Dysgeusia: 8 (19) N (%)
  Treatment-emergent AE: Epistaxis: 7 (16) N (%)
  Treatment-emergent AE: Fatigue: 26 (61) N (%)
  Treatment-emergent AE: Hypokalemia: 9 (21) N (%)
  Treatment-emergent AE: Nausea: 25 (58) N (%)
  Treatment-emergent AE: Neutropenia: 17 (40) N (%)
  Treatment-emergent AE: Oedema peripheral: 17 (40) N (%)
  Treatment-emergent AE: Oropharyngeal pain: 7 (16) N (%)
  Treatment-emergent AE: Pyrexia: 11 (26) N (%)
  Treatment-emergent AE: Stomatitis: 9 (21) N (%)
  Treatment-emergent AE: Vomiting: 22 (51) N (%)
  Treatment-emergent AEs, frequency by severity: Grade 1: 152 (51) N (%)
  Treatment-emergent AEs, frequency by severity: Grade 2: 102 (34) N (%)
  Treatment-emergent AEs, frequency by severity: Grade 3: 28 (9) N (%)
  Treatment-emergent AEs, frequency by severity: Grade 4: 18 (6) N (%)
  Treatment-emergent AEs, frequency by severity: Grade 5: 0 (0) N (%)
[1]; daily, with docetaxel 75 mg m^−2 IV every 21 days
  RP2D of PX-866 in combination: 8 mg
[1]; two after progressive disease, one pneumonia unrelated to either study drug
  deaths on study: three
Incurable solid tumours; 11 out of 35
  evaluable patients remaining on study in excess of 180 days: 31%
Incurable solid tumours; 35 evaluable patients (2 patients)
  best response: partial response (PR): 6%
Incurable solid tumours; 35 evaluable patients (11 patients)
  best response: disease progression (PD): 31%
Incurable solid tumours; N=6, range: 49–334, P=0.23 vs WT/WT
  median PFS, PIK3CA-MUT/KRAS-WT: 175 days
Incurable solid tumours; N=12, range: 1–569
  median PFS, mutational status unknown: 77.5 days
Incurable solid tumours; N=20, range: 1–342
  median PFS, PIK3CA-WT/KRAS-WT: 49 days
Incurable solid tumours; evaluable patients
  PR+SD rate: 69%
Incurable solid tumours; range: 1–569
  overall median progression-free survival (PFS): 73.5 days
Incurable solid tumours; ten patients
  patients with tumour shrinkage of ⩾15%: 29%
PI3Kα
  IC50: 39 ± 21 nM
PI-3Kβ
  IC50: 88 ± 27 nM
A-549 NSCLC xenografts
  tumour growth: delays tumour growth
[2]
  tumour growth: delays tumour growth
[3]
  tumour growth: delays tumour growth
U87 glioma xenografts
  tumour growth: delays tumour growth
[4]
  tumour suppression: enhanced tumour suppression
Advanced solid tumors; previously determined, daily
  single-agent MTD: 8 mg
Advanced solid tumors
  time PX-866 may be given safely: over 1 year
Advanced solid tumors; single-agent PX-866, week 6
  best response per RECIST 1.1: stable disease, share of evaluable patients: over 50%
Advanced solid tumors; single-agent PX-866
  recommended phase 2 dose (RP2D), single agent: 8 mg daily
